Assay results as given in PubChem BioAssay AID685 (PCMD, 2007).
Out of some 30,000 compounds screened, about 80 (0.3%) were called active.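 The calls were made as follows: active = mutant and wild-type yeast strains alike exhibit over 30% growth inhibition; inconclusive = a strain exceeds 50% while the second remains under 30%; inactive = the rest.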 Only a selection was taken, and actives are over-represented in it overall.

Assay: S. cerevisiae growth inhibition, turbidity – wild-type and eIF2Bepsilon R284H mutant, A595, cytotoxicity control for eIF2B function restoration project, primary screen (AID 685);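 also: 0% = untreated cell controls and 100% = YPD media blanks without cells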
Conditions: 16 h, stronger effect = higher value, screened at 25 µM (by protocol)
Summary of the method: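 Incubation: 16 h growth with compound, 30 °C; Material: S. cerevisiae wild-type or eIF2Bepsilon-R284H mutant strain; Signal: turbidity measured as absorbance at 595 nm; Medium: YPD yeast growth medium; Measure: growth inhibition (%) versus cell controls and blanks; Doses: 25 µM single dose.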

[1] = S. cerevisiae eIF2Bepsilon-R284H mutant growth

Row | Structure (SMILES) | growth inhibition [1] [%] | growth inhibition (S. cerevisiae wild-type growth)
1 | NC(=O)c1ncc(C(F)(F)F)cc1Oc1ccc(F)cc1 | -3.33 | 19.2% (inactive)
2 | COc1cccc2cc(C(=O)N3CCN(C(=O)c4ccccc4)CC3)c(=O)oc12 | 9.38 | 8.28% (inactive)
3 | CC(C)(C)NC(=O)CN(Cc1cccs1)C(=O)CNS(=O)(=O)c1ccccc1 | 14.1 | 11.6% (inactive)
4 | CCOC(=O)c1ccc2c(c1)nc(SCC(=O)NC(C)C)n2CC | 7.69 | 3.45% (inactive)
5 | CCOc1ccc(NC(=O)C2CCCN(C(=O)Nc3ccccc3)C2)cc1 (centres undefined) | 8.33 | 16.3% (inactive)
6 | O=C(NCC1CCC(C(=O)O)CC1)OCc1ccccc1 (centres undefined) | 0 | -12.5% (inactive)
7 | c1ccc(CSCCc2ccncc2)cc1 | 20 | 22.3% (inactive)
8 | Cc1cc(-c2ccccc2)nc(N2CCC(C(=O)NC34CC5CC(CC(C5)C3)C4)CC2)n1 | -19.1 | 2.16% (inactive)
9 | Cc1ccc(-c2cc(C(=O)NCC3CCCO3)c3ccccc3n2)o1 (centres undefined) | -6.45 | 6.79% (inactive)
10 | Cc1cccc(S(=O)(=O)CC(=O)Nc2nc(-c3ccccc3)cs2)c1 | 10 | 3.33% (inactive)
11 | COc1cccc(OCc2cc(/C=N/NC(=O)c3nc(Cl)c(Cl)c(N)c3Cl)ccc2OC)c1 | -17.9 | -14.8% (inactive)
12 | Nc1nc(SCc2ccccc2Cl)n[nH]1 | 16.2 | -0.77% (inactive)
13 | CCCCc1nnc(NC(=O)CSc2nc(C)cc(=O)[nH]2)s1 | 20 | 14.6% (inactive)
14 | Cc1ccc(OCC(=O)Nn2cnc3ccccc32)cc1 | -33.3 | -14% (inactive)
15 | CCOc1cc(NC(=O)c2cnccn2)c(OCC)cc1NC(=O)c1ccc(C)cc1 | -33.3 | -5.09% (inactive)
16 | COC(=O)Nc1ncc(CN2CCCCC2)s1 | 6.45 | -0.8% (inactive)
17 | Cc1cc2nc(C)n(CCCNC(=O)Nc3ccccc3)c2cc1C | -4.76 | 26.8% (inactive)
18 | CCCCNC(=O)C1CCCN(S(=O)(=O)c2ccc(S(=O)(=O)NCC(C)C)cc2)C1 (centres undefined) | 28.2 | 0.77% (inactive)
19 | O=C(Nc1ccc(Cl)cc1)c1cc2nc(C3CC3)cc(C(F)(F)F)n2n1 | -4.05 | 1.92% (inactive)
20 | O=C(CN1CCSCC1)N/N=C/c1ccc(F)cc1 | 17.5 | 10% (inactive)
21 | CC(C)NC(=O)C(=O)NCCN1CCN(S(=O)(=O)c2ccc(Cl)cc2)CC1 | 7.69 | 7.31% (inactive)
22 | CCOC(=O)c1c(NC(=O)CSc2nnc(CNc3ccc(C)cc3C)o2)sc(C)c1C | 25.9 | 25.9% (inactive)

Row | Structure (SMILES) | growth inhibition [1] [%] | growth inhibition (S. cerevisiae wild-type growth)
23 | Cc1cccc(N(CC(=O)N2CCOCC2)S(C)(=O)=O)c1 | -23.8 | 4.83% (inactive)
24 | Nc1c(C(=O)NCc2ccccc2)sc2nc3c(cc12)C(=O)CCC3 | 0 | -16.4% (inactive)
25 | Cc1ccc(-n2ccc(=O)c(C(=O)O)n2)cc1 | 18.9 | 4.62% (inactive)
26 | CCCCSc1[nH]c(=O)c(C(=O)OCC)cc1C#N | 5 | 2.76% (inactive)
27 | CCc1cc(Br)ccc1NC(=O)C1CCCO1 (centres undefined) | 18.5 | -7.78% (inactive)
28 | COC(=O)/C(NC(C)=O)=C(\C)c1ccc(Cl)cc1 | -32.3 | 8.3% (inactive)
29 | CCN(CC)CCn1c(=S)[nH]c2ncccc2c1=O | 5.13 | 11.5% (inactive)
30 | COc1ccc(CN2CN(C(C)C)CSC2=S)cc1 | 81.8 | 44.7% (active)
31 | Cc1cccc(NC(=O)C2CCCN2S(=O)(=O)c2ccc(F)cc2)c1C (centres undefined) | 13.8 | 9.79% (inactive)
32 | Cc1cc(=O)[nH]c(SCC(=O)N2c3ccccc3CC2C)n1 (centres undefined) | 3.57 | 4.67% (inactive)
33 | O=C(N/N=C/c1ccc(O)cc1)/C(=C/c1ccc([N+](=O)[O-])cc1)NC(=O)c1ccccc1 | 15 | 5% (inactive)
34 | CCOc1cc(N2CCOCC2)c(OCC)cc1NC(=O)COC(=O)[C@H](Cc1c[nH]c2ccccc12)NC(C)=O | 6.98 | 26.6% (inactive)
35 | COc1ccc(C2CC(=O)n3c(nc4ccccc43)S2)cc1OC (centres undefined) | -2.13 | 32% (inactive)
36 | C=C(C)CSc1nnc(-c2ccc(C)cc2)n1N | 10.3 | -3.2% (inactive)
37 | CCCCCCNC(=O)CSc1nccn1Cc1ccccc1 | 11.1 | 20.4% (inactive)
38 | Cc1[nH][nH]c(=O)c1N=Nc1ccccc1 | 8.33 | 25.8% (inactive)
39 | CS(=O)(=O)N1CCN(c2cccc(Cl)n2)CC1 | 18.9 | -6.15% (inactive)
40 | CN(C)/C=C1/C(=O)Nc2ccccc21 | 0 | 16.7% (inactive)
41 | Cc1ccoc1C(=O)Nc1cccc(Oc2ccccc2)c1 | 20 | 20.3% (inactive)
42 | COc1cccc(N2CC(C(=O)Nc3c(C)cccc3C)CC2=O)c1 (centres undefined) | -17.4 | -10.6% (inactive)
43 | CC(Oc1ccc(Cl)cc1)c1ccnn1S(C)(=O)=O (centres undefined) | 10.8 | 28.1% (inactive)
44 | COc1ccc(NC(=O)Cn2c(=O)n(Cc3ccco3)c(=O)c3ccccc32)cc1 | -12.8 | -47.3% (inactive)

Row | Structure (SMILES) | growth inhibition [1] [%] | growth inhibition (S. cerevisiae wild-type growth)
45 | CC/S(CC1CC1(Cl)Cl)=N\S(=O)(=O)c1ccc(C)cc1 (centres undefined) | 25.5 | 20.7% (inactive)
46 | CC(=O)Nc1cccc(Oc2cc(C#N)c(C#N)cc2N2CCOCC2)c1 | -4.55 | -7.1% (inactive)
47 | Cc1ccc(C(=O)CSc2nnc(Cn3nnc4ccccc43)n2C)cc1 | 3.7 | 16.7% (inactive)
48 | COCCCNC(=O)COc1cc(C)c(Cl)c(C)c1 | -13.6 | 8.44% (inactive)
49 | Cc1ccccc1-c1nnc(SCC(=O)NCc2ccc3c(c2)OCO3)n1C | 8.14 | 13.1% (inactive)
50 | COc1ccc(-c2cc(C(F)(F)F)nc(NCc3cccnc3)n2)cc1 | 25.5 | 15.3% (inactive)
51 | CCOc1ccc(NC(=O)CCS(=O)(=O)c2ccc3c(c2)CCCN3C(=O)CC)cc1 | 13.5 | 10.8% (inactive)
52 | COc1ccccc1NC(=O)C1CCCN(c2cc(C)nc3ncnn23)C1 (centres undefined) | -7.89 | 2.42% (inactive)
53 | O=C(c1ccc(Cl)c(Cl)c1)N1CCCC1 | 8.89 | 28.3% (inactive)
54 | CCN(CC)C(=O)CSc1ncnc2c1cnn2-c1ccccc1 | -12.9 | 1.3% (inactive)
55 | CCc1c(O)nc(SCC(=O)Nc2ccccc2)n(C(C)CC)c1=O (centres undefined) | 12.8 | 10% (inactive)
56 | O=C(c1ccc(CN2CCOCC2)cc1)N1CCN(c2ccccc2F)CC1 | 8.33 | 11.9% (inactive)
57 | COC(=O)C1C(=O)NCC1c1ccc(OC)cc1 (centres undefined) | 10.3 | 14.6% (inactive)
58 | CCOCCCNC(=O)c1c[nH]c2cc(C)ccc2c1=O | -17.9 | 16.6% (inactive)
59 | Cc1ccc(CNC(=O)COc2ccc(S(=O)(=O)NC(C)C)cc2)cc1 | 11.6 | 20.3% (inactive)
60 | CC1CCC2(CC1)NC(=O)N(CC(=O)c1cccn1C)C2=O (centres undefined) | -4.76 | 3% (inactive)
61 | CCOC(=O)C1=C(CSc2nccn2C)NC(=O)NC1c1ccc(OC)cc1 (centres undefined) | 5.26 | 17.1% (inactive)
62 | CCCCNC(=O)OC(C)CNC(=O)OC (centres undefined) | 15 | 15.4% (inactive)
63 | CCn1cc(C(=O)NCC2CCCO2)c(=O)c2cc(S(=O)(=O)N3CCCCC3)ccc21 (centres undefined) | -11.1 | 6.79% (inactive)
64 | CC1(C)NC(=O)N(CCCCSc2ccc(Cl)cc2)C1=O | 15.6 | 21.2% (inactive)
65 | CC(C)Oc1ccc(Oc2ccc(C(F)(F)F)cn2)cc1 | 7.69 | 6% (inactive)
66 | COc1ccc(NC(=O)COC(=O)Cn2c(C)nc3ccccc32)cc1OC | -9.52 | -7.04% (inactive)

Row | Structure (SMILES) | growth inhibition [1] [%] | growth inhibition (S. cerevisiae wild-type growth)
67 | COc1ccc(CCNC(=O)CN(c2ccccc2)S(C)(=O)=O)cc1OC | 12.8 | 18.3% (inactive)
68 | FC(F)(F)c1nnc2ccc(N3CCN(c4ccccc4)CC3)nn12 | 9.68 | 11.8% (inactive)
69 | C=CCn1c(SCc2c(C(=O)OC)sc(N)c2C(=O)OC)nnc1-c1ccc(Cl)cc1 | 6.98 | -10.3% (inactive)
70 | N/C(=N\OC(=O)Nc1ccc(Cl)c(Cl)c1)c1ncc(C(F)(F)F)cc1Cl | 30.3 | 35.2% (active)
71 | Cc1ccc(C2C(C#N)C(C#N)N3CCCN23)cc1 (centres undefined) | 13 | -7.5% (inactive)
72 | COc1ccc(NC(=O)CC2COc3ccccc3O2)c(OC)c1 (centres undefined) | 19.1 | 20% (inactive)
73 | C=CCc1ccc(OCCOc2cccc(/C=N/n3cnnc3)c2)c(OC)c1 | -40.9 | 5% (inactive)
74 | CC1CCc2c(sc3nc4n(c(=O)c23)CCS4)C1 (centres undefined) | 15.4 | 36.9% (inactive)
75 | O=C(CCS(=O)(=O)c1cccc2nsnc12)N1CCN(c2ccccc2F)CC1 | 12.5 | 11.5% (inactive)
76 | O=S(=O)(NCCOc1cccc2cccnc12)c1ccc(F)cc1 | 0 | -11.7% (inactive)
77 | Cc1ccc(-c2csc(NC(=O)Cc3cccs3)n2)cc1C | 0 | 33.1% (inactive)
78 | C=CCNC(=O)c1ccc(C)c(Br)c1 | 0 | 6.76% (inactive)
79 | O=c1c2ccccc2nc(CSc2nnnn2-c2ccccc2)n1-c1ccccc1 | -14.8 | -3.81% (inactive)
80 | Cc1ccc(S(=O)(=O)N(C)C2(C)CCS(=O)(=O)C2)cc1 (centres undefined) | 5 | -6.15% (inactive)
81 | CC(C)=C1SC(N2CCN(c3cccc(C)c3)CC2)=NC1=O | 16.2 | 11.8% (inactive)
82 | COc1cc(C)c(C(C)C)cc1S(=O)(=O)n1ccnc1 | -20 | -17% (inactive)
83 | COc1ccc2oc(C)c(NC(C)=O)c2c1 | -6.67 | 17.6% (inactive)
84 | Clc1cccc(N=C2NN=C(c3ccc4c(c3)OCCO4)CS2)c1 | 5.13 | -0.77% (inactive)
85 | CCN(c1ccccc1)S(=O)(=O)c1ccc(NC(=O)C(C)(C)C)cc1 | 15 | -4.62% (inactive)
86 | O=S(=O)(NCC1OCCc2ccccc21)c1ccccc1 (centres undefined) | 15.2 | 16.1% (inactive)
87 | COc1ccc(N2CCN(C(=O)CCc3nc(-c4ccc(C)cc4)no3)CC2)cc1 | 5 | 10% (inactive)
